STAT1 act = activators of IFN-gamma induced STAT1 signaling; 200,000 tested, 2.6% active; NIH 3T3 STAT1-luciferase reporter, luminescence; 100% = IFN-gamma alone, no compound; activation (% of control), % at 5.5 µM;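 active = activation above the screen-wide mean activation plus 3 SD, cut at about 130% in these data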;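 also: raw ratio to IFN-gamma control signal so 100% means no change and 0% no light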
PERK inhibitor = human PERK inhibition, primary cell-based screen. 220,000 tested, 0.17% active. AID 1416. CHO PERK-DD fusion, SEAP luminescence translation reporter. inhibition, % at 5.6 µM;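 active = inhibition above the mean inhibition of all tested compounds plus 3 SD, set separately per screening campaign, cut at about 2.9% in these data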;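 also: PERK kinase domain activated by AP20187 dimerizer at 100 nM; 0% = DMSO with dimerizer and 100% = rapamycin at 8.4 µM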
Target sequence (Q9NZJ5 whole entry, looked up, the tested form may be a part): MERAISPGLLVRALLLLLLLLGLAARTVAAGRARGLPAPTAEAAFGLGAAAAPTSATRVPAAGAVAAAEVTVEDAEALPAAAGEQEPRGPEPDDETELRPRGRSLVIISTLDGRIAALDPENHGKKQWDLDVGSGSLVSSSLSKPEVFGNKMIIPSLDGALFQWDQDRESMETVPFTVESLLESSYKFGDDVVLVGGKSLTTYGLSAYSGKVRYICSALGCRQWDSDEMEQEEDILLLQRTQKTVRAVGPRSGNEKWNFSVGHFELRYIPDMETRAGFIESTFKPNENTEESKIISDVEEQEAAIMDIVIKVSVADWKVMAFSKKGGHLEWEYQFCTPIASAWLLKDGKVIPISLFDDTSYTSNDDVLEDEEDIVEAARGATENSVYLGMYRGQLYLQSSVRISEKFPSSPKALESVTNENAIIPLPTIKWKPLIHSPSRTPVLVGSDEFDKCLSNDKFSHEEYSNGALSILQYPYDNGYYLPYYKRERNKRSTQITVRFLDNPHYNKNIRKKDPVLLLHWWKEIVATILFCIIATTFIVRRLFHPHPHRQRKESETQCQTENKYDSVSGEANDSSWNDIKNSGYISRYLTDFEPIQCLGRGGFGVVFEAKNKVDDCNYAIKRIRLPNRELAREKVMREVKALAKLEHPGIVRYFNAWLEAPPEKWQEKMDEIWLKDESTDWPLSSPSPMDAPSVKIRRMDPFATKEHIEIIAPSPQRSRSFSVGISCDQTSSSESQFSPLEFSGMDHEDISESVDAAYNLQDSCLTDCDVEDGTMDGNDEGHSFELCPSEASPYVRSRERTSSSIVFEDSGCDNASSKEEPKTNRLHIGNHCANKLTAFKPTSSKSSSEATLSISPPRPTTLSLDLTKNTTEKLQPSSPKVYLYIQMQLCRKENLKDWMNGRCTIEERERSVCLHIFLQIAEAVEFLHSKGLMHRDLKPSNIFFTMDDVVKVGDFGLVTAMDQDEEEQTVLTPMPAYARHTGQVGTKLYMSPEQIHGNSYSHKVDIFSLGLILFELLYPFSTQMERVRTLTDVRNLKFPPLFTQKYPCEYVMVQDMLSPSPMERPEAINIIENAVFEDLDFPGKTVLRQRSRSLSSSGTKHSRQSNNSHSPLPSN
MDM2 E3 inh = blocks human Mdm2 ubiquitin ligase activity; signal enhancement, % at 5 µM; cell-based MDM2 ubiquitination luciferase reporter, 2 h; 0 = plate control, 100 = twice control, blank-subtracted; 210,000 tested, 0.11% active; AID 1230; Q00987;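 active = signal enhancement of 30% or more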;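 also: luminescence tracks abundance of the self-degrading MDM2-luciferase fusion protein; higher signal means inhibition of MDM2 E3 ligase activity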
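Assay system: stable mammalian line carrying autodegrading MDM2–luciferase fusion reporter; amount: 2000 cells seeded into each well; buffer or medium: DMEM; benchmarks: plate control and blank wells; signal: luciferase luminescence; timing: 2 h compound exposure at 37 °C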
AHR act = activators of human aryl hydrocarbon receptor; P35869; AHR-responsive luciferase reporter cells, luminescence; activation, % at 5 µM; 320,000 tested, 2.5% active; in the data active = activation above about 47%;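 also: 0% = vehicle wells and 100% = reference agonist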
APP 5'UTR act = APP 5'UTR luciferase reporter activation | activation, % at 2 µM | 190,000 tested, 1% active | SH-SY5Y APP 5'UTR luciferase reporter, luminescence; zero percent = DMSO vehicle wells;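 active = activation above a set limit, based on mean plus 3 SD of controls, cut at about 140% in these data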
NF-kB neuron act = raises NF-kB expression in human neuronal cells. AID 1239. fold change at 12.5 µM. NF-kB reporter expression; stronger effect = higher value. 190,000 tested, 1.6% active; in the data active = fold change above about 3.3
AHR act cf = confirmation of human aryl hydrocarbon receptor activators | shares compounds with AHR act | human cells, AHR-responsive luciferase reporter, luminescence | activation, % at 9 µM | 2,300 tested, 87% active; in the data active = activation above about 49%;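 also: HepG2 hepatoma cells carrying a DRE-driven firefly luciferase reporter; 0% = vehicle wells and 100% = reference agonist wells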
PXR counter = counter-screen for AHR activators: human PXR activators | shares compounds with AHR act | cell-based PXR reporter, luciferase luminescence | activation, % at 11.6 µM | AID 434939 | 2,300 tested, 88% active; in the data active = activation above about 11%;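 also: human hepatoma DPX-2 cells expressing full-length human PXR; 0% = DMSO and 100% = reference agonist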
The depositor's hits bear a star; nt = no result given. A selection: hits, their analogues and other compounds. The true share with any hit is near 4.5%.

SMILES | STAT1 act | PERK inhibitor | MDM2 E3 inh | AHR act | APP 5'UTR act | NF-kB neuron act | AHR act cf | PXR counter
O=C(Nc1cccc(C(F)(F)F)c1)c1cccnn1 | nt | nt | nt | 20 | nt | nt | nt | nt
COc1cccc(C=Nc2cc(C)cc(C)c2)c1O | 94 | 0 | -10 | 0 | -7 | 1 | nt | nt
Brc1ccccc1-n1nnc(-c2cccnc2)n1 | 126 | 0 | nt | -1 | -2 | 1.8 | nt | nt
CCNC(=S)Nc1cccc(NC(=O)c2ccccc2O)c1 | nt | 0 | -18 | 86* | nt | nt | 124* | 14*
CCn1ncc(Br)c1C(=O)Nc1ccccc1C(F)(F)F | nt | nt | nt | 88* | nt | nt | 92* | 23*
CC(NC(=O)c1cc(F)c(F)c(F)c1F)c1ccc(-n2ccnc2)cc1 (stereo unspecified) | nt | nt | nt | 96* | nt | nt | 50* | 18*
O=C(CN(Cc1ccco1)Cc1ccco1)Nc1cc(S(=O)(=O)N2CCCCC2)ccc1Cl | nt | nt | nt | 0 | nt | nt | nt | nt
Cc1ccc(C(=O)Nc2cccc(C(F)(F)F)c2)cc1NC(=O)c1[nH]cnc1C(N)=O | nt | nt | nt | 27 | nt | nt | nt | nt
C=CCn1c(=NC(=O)c2ccc(S(=O)(=O)N3CCCc4ccccc43)cc2)sc2cc(S(N)(=O)=O)ccc21 | 97 | -1 | 16 | 5 | 2 | 1.1 | nt | nt
CC(=O)N(Cc1ccco1)c1nc(C(=O)Nc2ccc(Cl)cc2)c(C)s1 | 106 | 0 | -1 | 90* | 1 | 1.2 | 66* | 63*
Cc1cccc(Nc2ncnc3ccc(Br)cc23)c1 | 87 | -1 | -11 | 101* | 12 | 1.2 | 72* | 30*
COc1ccc(CNC(=O)CN2C(=O)c3ccc([N+](=O)[O-])cc3C2=O)cc1 | nt | nt | nt | 1 | nt | nt | nt | nt
Brc1ccc(-c2csc(-c3ccncc3)n2)cc1 | 128 | 0 | 2 | 101* | 22 | 2 | 102* | 11*
CCOc1ccc(/C=C/C(=O)c2c(O)cc(C)oc2=O)cc1 | nt | nt | nt | 83* | nt | nt | 10 | 16*
O=C(COC(=O)C1C2CC3OC(=O)C1C3C2)Nc1ccccc1 (stereo unspecified) | nt | nt | nt | 1 | nt | nt | nt | nt
Cc1cc(Cn2nc(-c3ccccc3)cc2C(=O)NCc2cccs2)on1 | nt | nt | nt | 3 | nt | nt | nt | nt
CCn1ncc(Br)c1C(=O)Nc1ccc(OC(F)(F)F)cc1 | nt | nt | nt | 96* | nt | nt | 91* | 20*
O=C(Nc1ccc2c(c1)OCO2)c1ccc(Cl)s1 | 130* | -1 | -8 | 113* | 184* | 9.8* | 85* | 34*
O=C(Nc1ccc(F)cc1)c1nsc(Cl)c1Cl | 138* | 1 | -16 | 83* | 127 | 5* | 222* | 40*
COc1ccc(Cl)cc1Nc1nc(-c2cccnc2)cs1 | nt | nt | nt | 19 | nt | nt | nt | nt
CC(=O)Nc1ccc(N=NC2C(=O)N(C(N)=S)N=C2C)cc1 (stereo unspecified) | nt | nt | nt | 104* | nt | nt | 112* | 16*
Cc1ccccc1-c1c(C)oc2cc(O)ccc2c1=O | 96 | 1 | -9 | -2 | -1 | 0.84 | nt | nt
Cc1nn(Cc2ccccc2Cl)c(C)c1NC(=O)CCCn1nc([N+](=O)[O-])c(Cl)c1C | 101 | 0 | 5 | 2 | -1 | 0.96 | nt | nt
CC(C)(C)c1ccc(-c2nc(N)nc(N)n2)cc1 | nt | -1 | -14 | 13 | nt | nt | nt | nt
Clc1ccc(/C(Cc2nc3ccccc3[nH]2)=N\Nc2ccccc2)cc1 | 136* | 0 | -6 | 91* | 78 | 2.6 | 40 | 49*
SMILES | STAT1 act | PERK inhibitor | MDM2 E3 inh | AHR act | APP 5'UTR act | NF-kB neuron act | AHR act cf | PXR counter
CCCCc1ccc(NC(=S)Nc2cccnc2)cc1 | 107 | 1 | -10 | 2 | 3 | 1 | nt | nt
O=C(O)CCC(=O)N1CCN(c2ncccc2C(F)(F)F)CC1 | nt | 1 | -6 | 0 | nt | nt | nt | nt
CN1CCC(N(C)C(=O)c2ccc(Cl)c(S(=O)(=O)N3CCCCC3)c2)CC1 | nt | nt | nt | -2 | nt | nt | nt | nt
O=C(Nc1nccs1)c1ccc(-c2ccc(Cl)cc2)o1 | 138* | 0 | -17 | 84* | 133 | 6.1* | 37 | 26*
C(=C\c1nc(N2CCCC2)c2ccccc2n1)/c1ccccc1 | 107 | 0 | -9 | 162* | 27 | 1.2 | 145* | 45*
Fc1ccccc1/C=N/Nc1ncnc2nc[nH]c12 | 137* | 1 | nt | 130* | 45 | 1.8 | 83* | 40*
CC(OC(=O)CCC(=O)c1ccc(Cl)s1)C(=O)NC1(C#N)CCCCC1 (stereo unspecified) | nt | nt | nt | 5 | nt | nt | nt | nt
C(=N\N=C\c1cccnc1)/c1cccnc1 | 107 | 0 | -1 | 17 | 11 | 1.2 | nt | nt
Clc1ccc(-n2nnc(-c3nccs3)n2)cc1Cl | 98 | 0 | nt | 116* | 199* | 4.8* | 84* | 33*
CCCn1c(CNc2ccc(Br)cc2)nc2ccccc21 | 104 | 0 | -9 | 101* | 8 | 0.94 | 93* | 51*
COC(=O)COc1cccc(NC(=O)C(c2ccccc2)c2ccccc2)c1 | nt | nt | nt | -2 | nt | nt | nt | nt
C=C(C)CSc1nc2sc3c(c2c(=O)n1-c1ccccc1)CCN(C)C3 | nt | nt | nt | 0 | nt | nt | nt | nt
COc1cccc(/C=N/NC(=O)c2cc3c(OC)ccc(OC)c3[nH]2)c1O | nt | nt | nt | 84* | nt | nt | 21 | 10
COc1cccc(-n2cc(-c3ccc(F)cc3)[nH]c2=S)c1 | nt | nt | nt | 108* | nt | nt | 12 | 52*
O=C(CSc1nc2ccccc2c2nc3ccccc3n12)NCc1ccco1 | 106 | -1 | -7 | 80* | -10 | 1.1 | 50* | 48*
Fc1ccc(-n2nnc(-c3cnc4ccccc4c3)n2)cc1 | 24 | 1 | nt | 34 | 98 | 2.2 | nt | nt
OCCCNc1nc(-c2ccc(Cl)cc2)nc2ccccc12 | nt | nt | nt | 88* | nt | nt | 104* | 62*
NC(=O)c1ccsc1NC(=O)C1CCCN1S(=O)(=O)c1ccc(Cl)cc1 (stereo unspecified) | 99 | -1 | 8 | 1 | 2 | 1.6 | nt | nt
O=c1[nH]c(CN2CCc3ccccc3C2)nc2ccccc12 | 91 | 0 | -12 | 85* | -7 | 1.1 | 100* | 67*
Cc1nn(-c2ccccc2)c(Cl)c1/C=N/N1CCN(c2ccccn2)CC1 | 100 | 0 | -11 | 161* | 4 | 1.3 | 4 | 27*
CCn1cnc2cc(NCc3nc4ccccc4n3C)ccc21 | 124 | -2 | -30 | 93* | 146* | 5.5* | 65* | 83*
Oc1oc(-c2ccccc2)nc1/C=N/c1nccs1 | 114 | 1 | 1 | 100* | 15 | 1.8 | 78* | nt
CC1CCN(C(=O)c2cc3c(=O)n4ccccc4nc3s2)CC1 | nt | nt | nt | 4 | nt | nt | nt | nt
Cc1c(/C=N/NC(N)=O)c2ccccn2c1C(=O)c1ccncc1 | nt | 0 | 0 | 30 | nt | nt | nt | nt

From PubChem BioAssay
